Bioassay records (PubChem)
Most compounds without a hit are left out; they make up all but 2.1% or so of the library.
GRK2 inh – inhibitors of human GRK2 displacing RNA aptamer | inhibition of aptamer binding, % at 10 µM | bead flow cytometry, FAM-aptamer displacement from GRK2 | 330,000 tested, 0.59% active | P25098;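 active = inhibition of aptamer binding above 40%, roughly 3 SD of noise, on plates passing a quality check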;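 note: median bead fluorescence of bound FAM aptamer so fluorescent compounds give negative values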
Target sequence (P25098 whole entry, looked up): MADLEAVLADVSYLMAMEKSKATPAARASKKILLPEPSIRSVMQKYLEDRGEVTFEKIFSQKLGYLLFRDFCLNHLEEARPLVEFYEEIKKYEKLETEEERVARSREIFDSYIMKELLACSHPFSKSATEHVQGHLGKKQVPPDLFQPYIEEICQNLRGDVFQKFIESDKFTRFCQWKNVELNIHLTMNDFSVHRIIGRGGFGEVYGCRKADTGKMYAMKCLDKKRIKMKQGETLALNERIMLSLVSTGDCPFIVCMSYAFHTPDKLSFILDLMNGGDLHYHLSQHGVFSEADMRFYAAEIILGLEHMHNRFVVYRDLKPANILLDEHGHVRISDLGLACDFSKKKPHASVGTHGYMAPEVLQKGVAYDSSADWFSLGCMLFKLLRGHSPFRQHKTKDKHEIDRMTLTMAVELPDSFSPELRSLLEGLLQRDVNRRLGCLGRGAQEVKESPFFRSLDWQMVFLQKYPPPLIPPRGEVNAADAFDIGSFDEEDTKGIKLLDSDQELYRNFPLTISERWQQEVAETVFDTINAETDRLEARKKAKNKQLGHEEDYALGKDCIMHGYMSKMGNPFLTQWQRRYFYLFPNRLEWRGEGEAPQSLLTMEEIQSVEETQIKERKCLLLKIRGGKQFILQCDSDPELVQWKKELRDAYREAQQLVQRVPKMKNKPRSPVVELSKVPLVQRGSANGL
LMPTP inh – blocks human LMPTP phosphatase; inhibition, % at 20 µM; 360,000 tested, 0.22% active; recombinant LMPTP-A, OMFP fluorogenic substrate, fluorescence intensity; P24666;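 active = compounds that cut the enzyme signal by at least half of the control window in the single-dose screen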
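Assay system: LMPTP-A, protein tyrosine phosphatase of low molecular weight / Medium: pH 6.0 Bis-Tris buffer with DTT and Triton X-100 / Schedule: 50 min enzyme reaction at room temperature, protected from light / Measured by: endpoint fluorescence intensity from OMFP dephosphorylation / Read-out basis: % inhibition relative to no-enzyme and uninhibited control wells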
Scp-1 inhibitor – inhibitors of human Scp-1 phosphatase; 340,000 tested, 0.88% active; inhibition, % at 20 µM; AID 493091; Recombinant Scp1, phosphopeptide, malachite green phosphate absorbance;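 active = inhibition above about 50% at 20 µM, limit read from the data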
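Test system: SCP-1 phosphatase catalytic domain, residues 76-261; measured by: colorimetric phosphate reagent with accelerator and stabiliser, absorbance at 630 nm; timing: enzyme reaction 45 min at room temperature, colour 5 min, stabilisation 30 min; also added: Phosphorylated 17-residue peptide substrate; compound dosing: one concentration, 20 µM, with 1.0% DMSO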
STEP block – blocks human striatal-enriched tyrosine phosphatase | P54829 | recombinant STEP, OMFP fluorogenic substrate, fluorescence | inhibition, % at 20 µM | 360,000 tested, 0.25% active;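 active = inhibition at 20 µM, scaled per plate between control wells, above about 37%, limit read from the data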
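Assay system: isolated STEP enzyme / Timing: 20 min at room temperature, dark / Doses: 20 µM, 1% DMSO / Technique: fluorescence intensity, excitation 480 nm, emission 540 nm / Reagent: fluorogenic phosphatase substrate OMFP at 25 µM final / Measure: percent inhibition scaled to no-enzyme and uninhibited-enzyme controls, plate-pattern corrected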
SUMO1-SIM PPI – SUMO1-SIM interaction modulation; SUMO1 binding to a labelled peptide, TR-FRET, 1 h; AID 602429; inhibition, % at 20 µM; P63165; 360,000 tested, 0.33% active; in the data active = inhibition above about 37%
DNMT1 inh – DNMT1 (human) enzyme inhibition; P26358; DNMT1 molecular beacon, Hinp1I cleavage, fluorescence; inhibition (reported as % activation of signal), % at 10 µM; 360,000 tested, 0.83% active; in the data active = inhibition above about 50%
GRK2 CP1 – human GRK2 inhibition confirmation, cherry pick 1; aptamer displacement, % at 10 µM; bead-bound GRK2, FAM-aptamer displacement, flow cytometry; AID 504451; 2,000 tested, 4% active; shares compounds with GRK2 inh;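 active = aptamer displacement above 40%, near three times the noise of non-fluorescent compounds, on plates passing quality checks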;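 note: negative values mostly reflect intrinsic compound fluorescence rather than true enhancement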
Aptamer quench – fluorescent aptamer quenching in GRK2 counter-screen dose response | shares compounds with GRK2 inh | Fluorescent RNA aptamer beads, flow cytometry; stronger effect = higher value | fluorescence change (kMESF span), kMESF (concentration not given with the values) | 110 tested, under 10 active | AID 504521;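 active = compounds whose bead fluorescence drops by more than 37 kMESF across the dose range, marking them as dye quenchers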
Aptamer quench SP – aptamer fluorescence quenching in GRK2 counter-screen | fluorescence response (% of DMSO), % at 10 µM | AID 504580 | Carboxyfluorescein RNA aptamer on beads, flow cytometry quenching; stronger effect = lower value | 2,000 tested, under 10 active | shares compounds with GRK2 inh;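 active = compounds that quench the bead-bound fluorescent RNA probe, cutting fluorescence to under half of the solvent control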;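 note: counterscreen run without GRK2 so only probe quenching by compound is measured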
GRK2 confirm 2 – confirmation of human GRK2 inhibitors binding RNA aptamer site; AID 504782; inhibition of aptamer binding, % at 10 µM; shares compounds with GRK2 inh; 360 tested, under 10 active; bead-bound GRK2, FAM-aptamer displacement, flow cytometry;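 active = inhibition of aptamer binding above 40%, about triple the noise seen with nonglowing compounds, on plates passing quality control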;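 note: negative values mostly come from compounds that fluoresce themselves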
FAM quench CP2 – quenches fluorescent RNA aptamer, GRK2 hit artifact; shares compounds with GRK2 inh; carboxyfluorescein RNA aptamer beads, flow cytometry quenching; stronger effect = lower value; fluorescence response vs DMSO, % at 10 µM; 360 tested, under 10 active; AID 588494;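 active = response vs DMSO under 50%, meaning signal dropped by over half, treated as fluorescence quencher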;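 note: labelled aptamer on streptavidin beads without GRK2 as a quench counter-screen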
Hits are given with their value; i = inactive; nt = no result shown.

SMILES	GRK2 inh	LMPTP inh	Scp-1 inhibitor	STEP block	SUMO1-SIM PPI	DNMT1 inh	GRK2 CP1	Aptamer quench SP	others
O=C1C2C3C=CC(C3)C2C(=O)N1Nc1ccc([N+](=O)[O-])cc1[N+](=O)[O-] (centres undefined)	i	i	i	i	i	i	nt	nt
O=C(/C=C/c1ccc(Br)o1)OCc1nc2ccsc2c(=O)[nH]1	88	76	86	89	120	104	i	i
Cc1ccc(CONC(=O)c2cccc([N+](=O)[O-])c2)cc1	43	i	i	i	i	i	nt	nt	GRK2 confirm 2=i;FAM quench CP2=i
CN(C(=O)CSc1nnnn1-c1ccc(O)cc1)C1CCCCC1	i	i	i	i	i	i	nt	nt
COc1ccc(-c2cc(=O)c3c(O)cc(OC4OC(COC5OC(C)C(O)C(O)C5O)C(O)C(O)C4O)cc3o2)cc1O (centres undefined)	i	i	i	i	i	i	nt	nt
CCOC(=O)Cn1c(=O)n(Cc2ccco2)c(=O)c2ccc(C(=O)NC3CCCC3)cc21	86.0	i	i	i	i	i	i	i
CCN(C(=O)CN1c2ccccc2CC1C)c1c(N)n(Cc2ccccc2)c(=O)[nH]c1=O (centres undefined)	i	i	i	i	i	i	i	i
O=C(O)Cn1cc(/C=N/NC(=O)c2cc3cc(Br)ccc3o2)c2ccccc21	i	i	i	i	i	i	nt	nt
C#Cc1ccccc1OCCCN1CCC(C(O)(c2ccccc2)c2ccccc2)CC1	nt	i	nt	nt	i	nt	nt	nt
CC(=O)Nc1ccc(NC(=S)NC(=O)c2cc3ccccc3o2)cc1	i	i	i	i	i	i	nt	nt
O=C(COC(=O)COc1ccccc1[N+](=O)[O-])NCc1ccc2c(c1)OCO2	43	i	i	i	i	i	i	i
CCNC(=O)C1CCCN(C(=O)Cc2cccs2)CC1 (centres undefined)	nt	i	nt	i	i	i	nt	nt
O=C(NCc1ccc(F)cc1)c1[nH]c(C(F)(F)F)nc1-c1ccccc1	nt	i	nt	i	i	i	nt	nt
C=CCOC(=O)CSCC(NC(=O)OC(C)(C)C)C(=O)OCC (centres undefined)	86	i	i	i	i	i	i	i
COC(=O)c1ccc(CSc2nnc(C)n2N)o1	100.0	i	i	i	i	i	nt	nt	GRK2 confirm 2=i;FAM quench CP2=i
CCOC(=O)C(C)Sc1nc2c(c(=O)[nH]c(=O)n2C)n1C/C=C(/C)Cl (centres undefined)	58.0	i	i	i	i	i	57.7	i	Aptamer quench=i
CCC(=O)Oc1ccc2c(C)cc(=O)oc2c1C(=O)c1ccccc1	i	i	i	i	i	i	nt	nt
Cc1cc(N2CCN(S(=O)(=O)c3ccc(Cl)cc3)CC2)c2ccccc2n1	i	i	i	i	i	i	nt	nt
COc1ccccc1-[n+]1c(C)cc(/C=C2\Sc3ccccc3N2C)cc1C	68	i	i	i	i	i	62	i	Aptamer quench=i
O=C(N/N=C/c1ccc(O)cc1)c1cccc(C(F)(F)F)c1	i	i	i	i	i	i	nt	nt
C[C@H]1CN=C(N(C)C)N1CCCC1CCCC1	42.0	i	i	i	i	i	i	i
O=C(CC1Sc2ccccc2NC1=O)OCC(=O)N1CCc2ccccc21 (centres undefined)	i	i	i	i	i	i	nt	nt
Nc1nnnn1/N=C/c1ccccc1OCc1ccc(Cl)cc1	74.0	i	i	i	i	i	i	i
O=C(CSc1cnc2ccccc2n1)NC1CCCC1	81	i	i	i	i	i	i	i
CC1CCCCC1=NNC(=O)c1ccccc1 (centres undefined)	nt	i	nt	i	i	i	nt	nt
SMILES	GRK2 inh	LMPTP inh	Scp-1 inhibitor	STEP block	SUMO1-SIM PPI	DNMT1 inh	GRK2 CP1	Aptamer quench SP	others
COc1cccc(CNc2nc(NC(C)C)nc3ccsc23)c1OC	nt	i	nt	i	i	i	nt	nt
COc1ccc(S(=O)(=O)N2CCC(NC(=O)c3ccccc3)CC2)cc1	i	i	i	i	i	i	nt	nt
CCC(=O)Nc1cccc(C2=NOC3(C2)C[C@H](C(N)=O)N(C(=O)Cc2ccc([N+](=O)[O-])cc2)C3)c1 (some centres undefined)	i	i	i	i	i	i	nt	nt	GRK2 confirm 2=i;FAM quench CP2=i
CC(=O)Nc1cccc(-c2ccnc3c2CC(C)(C(=O)Nc2ccc(C(C)C)cc2)O3)c1 (centres undefined)	nt	i	nt	i	i	i	nt	nt
Cc1ccc2nc(N/N=C/c3ccccc3C#N)nc(-c3ccccc3)c2c1	i	i	i	i	i	i	nt	nt
Cc1cc(Nc2ccc(Cl)cc2)n(-c2cccc(Cl)c2)n1	i	i	i	i	i	i	nt	nt
O=C(Nc1ccc(F)cc1)C(c1ccnc2ccccc12)N1CCN(CC(=O)N2CCCC2)CC1 (centres undefined)	nt	i	nt	nt	i	nt	nt	nt
COCC(=O)N1CCC(Oc2ccc(C(=O)NCc3cnc(C)cn3)cc2)CC1	i	i	i	i	i	i	nt	nt
CC(=O)n1c(=O)c2ccccc2c(=O)n1-c1ccccc1	i	i	i	i	i	i	i	i
N#CCCN(C(=O)COC(=O)c1cc(=O)[nH]c2ccccc12)c1ccccc1	45	i	i	i	i	i	i	i
CCN1/C(=C/C=C/c2sc3ccccc3[n+]2CC)Sc2ccccc21	100.0	62.4	i	i	i	i	100.8	i	Aptamer quench=i
COc1ccc(C2=CCCCCC2)cc1OC	nt	i	nt	i	i	i	nt	nt
Nc1ccc(-c2nc3ccc(N)cc3[nH]2)cc1	i	i	i	i	i	i	nt	nt
